# Measured values collected from several papers.
# Each line is one published result; the experiments were not run side by side.
# TEC: Tyrosine-protein kinase Tec (TEC, Homo sapiens, UniProt P42680)
# Melanocortin receptor 3: Melanocortin receptor 3 (Mus musculus, UniProt P33033)
# ADORA2B: Adenosine receptor A2b (ADORA2B, Homo sapiens, UniProt P29275)
# PBRM1 bromodomain: Protein polybromo-1, bromodomain (PBRM1, Homo sapiens, UniProt Q86U86)
SMILES,target,observed,action,technique,setting,quantity,result
c1cncc(-c2cccc(Nc3nccc(NC4CCCCC4)n3)c2)c1,"Tyrosine-protein kinase JAK1, JH2 (JAK1, Homo sapiens, UniProt P23458)",binding,,competition with immobilised ligand,,Kd,0.29 µM
COc1cc(Nc2ncc3c(n2)-c2ccc(Cl)cc2C(c2c(F)cccc2OC)=NC3)ccc1C(=O)O,TEC,binding,,,lysate,Kd,9.86 µM
CSCC[C@H](NC(=O)[C@@H](NC(=O)[C@@H](N)Cc1ccc(O)cc1)C(C)C)C(=O)NCC(=O)N[C@@H](Cc1c[nH]cn1)C(=O)N[C@@H](Cc1ccccc1)C(=O)N[C@@H](CCCNC(=N)N)C(=O)N[C@@H](Cc1c[nH]c2ccccc12)C(=O)N[C@@H](CC(=O)O)C(=O)N[C@@H](CCCNC(=N)N)C(=O)O,Melanocortin receptor 3,reporter gene,agonist,,,EC50,0.036 µM
CC(C)CC(C)N1CCCn2c1nc1c2c(=O)n(C)c(=O)n1C (stereo not drawn),ADORA2B,ligand displacement,,radioligand,cell membranes,Ki,> 10 µM
CSCC[C@H](NC(=O)[C@@H](NC(=O)[C@@H](N)Cc1ccc(O)cc1)C(C)C)C(=O)NCC(=O)N[C@@H](Cc1c[nH]cn1)C(=O)N[C@@H](Cc1ccccc1)C(=O)O,Melanocortin receptor 3,reporter gene,agonist,,,EC50,> 100 µM
CCCCOc1nc(N)c2[nH]c(=O)n(CCN)c2n1,"Toll-like receptor 7 (TLR7, Homo sapiens, UniProt Q9NYK1)",reporter gene,agonist,,,EC50,127 µM
Cc1ncsc1-c1ccc(CNC(=O)[C@@H]2C[C@@H](O)CN2C(=O)[C@@H](NC(=O)C2(F)CC2)C(C)(C)C)c(OCCOCCOCCN2CCN(c3cc(-c4ccccc4O)nnc3N)CC2)c1,PBRM1 bromodomain,binding,,SPR,,Kd,2.7 µM
Cc1[nH]c2ccccc2c1CCNC(=O)c1ccc(N(C)C)cc1,"Prostaglandin E2 receptor EP2 subtype (PTGER2, Homo sapiens, UniProt P43116)",cAMP,antagonist,TR-FRET,,Kb,~0.01 µM
N=C(N)NCCC[C@H](NC(=O)[C@H](CC(=O)O)NC(=O)[C@H](Cc1c[nH]c2ccccc12)NC(=O)[C@H](CCCNC(=N)N)NC(=O)[C@H](Cc1ccccc1)NC(=O)[C@@H](N)Cc1c[nH]cn1)C(=O)N[C@@H](Cc1ccccc1)C(=O)O,Melanocortin receptor 3,reporter gene,agonist,,,EC50,6.6 µM
N[C@@H](CCC(=O)O)C(=O)O,"Metabotropic glutamate receptor 8 (Grm8, Rattus norvegicus, UniProt P70579)",calcium signal,agonist,,,EC50,0.77 µM
N=C(N)NCCC[C@H](NC(=O)[C@H](CC(=O)O)NC(=O)[C@H](Cc1c[nH]c2ccccc12)NC(=O)[C@@H](N)CCCNC(=N)N)C(=O)N[C@@H](Cc1ccccc1)C(=O)NCC(=O)O,Melanocortin receptor 3,reporter gene,agonist,,,EC50,> 100 µM
CC#CC(=O)N1CC[C@@H](n2cc(-c3ccc(Oc4c(F)cccc4F)cc3)c3c(N)n[nH]c(=O)c32)C1,TEC,binding,,competition with immobilised ligand,,Kd,0.004 µM
CC(=O)N[C@H](C(=O)N1C[C@H](O)C[C@H]1C(=O)NCc1ccc(-c2scnc2C)cc1)C(C)(C)SCCCCCCNC(=O)C[C@@H]1N=C(c2ccc(Cl)cc2)c2c(sc(C)c2C)-n2c(C)nnc21,"Bromodomain-containing protein 2, BD1 (BRD2, Homo sapiens, UniProt P25440)",binding,,ITC,,Kd,0.111 µM
Nc1nc2c(ncn2[C@@H]2O[C@H](COP(=O)(O)OP(=O)(O)O)[C@@H](OP(=O)(O)OP(=O)(O)O)[C@H]2O)c(=O)[nH]1,"speC (Escherichia coli, UniProt P21169)",binding,,ITC,,Kd,1.6 µM
Cc1ncsc1-c1ccc(CNC(=O)[C@@H]2C[C@@H](O)CN2C(=O)[C@@H](NC(=O)C2(F)CC2)C(C)(C)C)c(OCCOc2ccc(CN3CCN(c4cc(-c5ccccc5O)nnc4N)CC3)cc2)c1,PBRM1 bromodomain,binding,,SPR,,Kd,0.83 µM
CC(C)CCCC(C)N1CCCn2c1nc1c2c(=O)n(C)c(=O)n1C (stereo not drawn),ADORA2B,ligand displacement,,radioligand,cell membranes,Ki,> 10 µM
N=C(N)NCCC[C@H](NC(=O)[C@H](CC(=O)O)NC(=O)[C@@H](N)Cc1c[nH]c2ccccc12)C(=O)N[C@@H](Cc1ccccc1)C(=O)NCC(=O)O,Melanocortin receptor 3,reporter gene,agonist,,,EC50,> 100 µM
CN1CCCn2c1nc1c2c(=O)n(C)c(=O)n1C,ADORA2B,ligand displacement,,radioligand,cell membranes,Ki,> 10 µM
CSCC[C@H](NC(=O)[C@@H](N)Cc1ccc(O)cc1)C(=O)N[C@@H](Cc1c[nH]cn1)C(=O)N[C@@H](Cc1ccccc1)C(=O)N[C@@H](CCCNC(=N)N)C(=O)N[C@@H](Cc1c[nH]c2ccccc12)C(=O)N[C@@H](Cc1ccccc1)C(=O)O,Melanocortin receptor 3,reporter gene,agonist,,,EC50,10.4 µM
COCCOc1ccc(N2CCN(CCn3ncc4c3nc(N)n3nc(-c5ccco5)nc43)CC2)cc1,ADORA2B,ligand displacement,,radioligand,cell membranes,Ki,> 1 µM
CCNC(=O)[C@H]1O[C@@H](n2cnc3c(N)nc(NN=CC4CCC=CO4)nc32)[C@H](O)[C@@H]1O (stereo partly drawn),ADORA2B,GTPγS binding,agonist,,cell membranes,EC50,17.4 µM
CCCCCC(C)N1CCCn2c1nc1c2c(=O)n(C)c(=O)n1C (stereo not drawn),ADORA2B,ligand displacement,,radioligand,cell membranes,Ki,> 10 µM
CSCC[C@H](NC(=O)[C@@H](NC(=O)[C@@H](N)Cc1ccc(O)cc1)C(C)C)C(=O)NCC(=O)N[C@@H](Cc1c[nH]cn1)C(=O)N[C@@H](Cc1ccccc1)C(=O)N[C@@H](CCCNC(=N)N)C(=O)N[C@@H](Cc1c[nH]c2ccccc12)C(=O)N[C@@H](CC(=O)O)C(=O)O,Melanocortin receptor 3,reporter gene,agonist,,,EC50,0.8 µM
C#CCN1CCCn2c1nc1c2c(=O)n(C)c(=O)n1C,ADORA2B,ligand displacement,,radioligand,cell membranes,Ki,> 10 µM
N=C(N)NCCC[C@H](NC(=O)[C@H](CC(=O)O)NC(=O)[C@H](Cc1c[nH]c2ccccc12)NC(=O)[C@H](CCCNC(=N)N)NC(=O)[C@H](Cc1ccccc1)NC(=O)[C@H](Cc1c[nH]cn1)NC(=O)CN)C(=O)N[C@@H](Cc1ccccc1)C(=O)NCC(=O)O,Melanocortin receptor 3,reporter gene,agonist,,,EC50,0.76 µM
CCCCCN1CCCn2c1nc1c2c(=O)n(C)c(=O)n1C,ADORA2B,ligand displacement,,radioligand,cell membranes,Ki,> 10 µM
CCCCN1CCC(COC(=O)c2ccc(N)c(OCF)c2)CC1,"Muscarinic acetylcholine receptor M1 (CHRM1, Homo sapiens, UniProt P11229)",cell-free assay,,radioligand,,Ki,> 10 µM
